Bioassay records deposited in PubChem by The Scripps Research Institute Molecular Screening Center.
V1R ag counter: activates human V1a receptor in oxytocin agonist counter-screen; CHO-V1R cells, Fluo-8 calcium fluorescence, agonist mode; 0% DMSO, 100% 3 nM vasopressin; hit rate 0.25% among 320,000; P37288; AID 2797; activation, % at 3 µM;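 active means activation above the mean activation of all tested compounds plus 3 SD, per screening run, cut at about 20% in these data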;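 further: signal is peak over basal fluorescence ratio across a 100 second FLIPR read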
Target sequence (P37288 whole entry, looked up): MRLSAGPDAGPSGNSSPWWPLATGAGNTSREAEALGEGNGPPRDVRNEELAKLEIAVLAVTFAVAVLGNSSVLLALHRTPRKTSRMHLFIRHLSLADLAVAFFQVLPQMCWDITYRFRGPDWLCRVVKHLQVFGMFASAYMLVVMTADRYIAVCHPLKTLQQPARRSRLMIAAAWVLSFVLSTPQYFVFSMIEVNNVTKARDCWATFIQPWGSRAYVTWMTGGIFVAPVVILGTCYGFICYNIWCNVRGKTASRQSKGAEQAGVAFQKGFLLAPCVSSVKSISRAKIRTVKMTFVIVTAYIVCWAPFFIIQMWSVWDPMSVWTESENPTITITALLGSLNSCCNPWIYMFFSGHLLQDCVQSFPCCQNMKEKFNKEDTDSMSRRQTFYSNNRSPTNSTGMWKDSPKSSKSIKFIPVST
OXTR ag: human OXTR agonism. CHO-OTR cells, Fluo-8 calcium fluorescence; normalized: DMSO 0%, oxytocin 100%. activation, % at 3 µM. hit rate 0.32% among 320,000. AID 2435;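 active means activation above the mean of all tested compounds plus 3 SD, cutoff set per screening run, cut at about 20% in these data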;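 further: peak over basal fluorescence ratio from a 100 s FLIPR kinetic read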
TRPML3 agonist: activates the human TRPML3 channel; Q8TDD5; HEK293 TRPML3-YFP, Fluo-8 calcium fluorescence; 100% = the carbachol control signal; activation, % at 3 µM; hit rate 0.29% among 220,000;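 active means activation above its plate's cutoff, the mean activation of the plate's test wells plus 3 SD, cut at about 12% in these data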;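 further: 0% = DMSO only wells and 100% = carbachol wells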
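Test system: TRPML3-YFP stable HEK293 cells. Doses: single point at 3 µM. Incubation: dye loading 1 h 37 °C then 30 min ambient, 125 s read. Signal: Fluo-8 calcium dye fluorescence, ex 470-495, em 515-575 nm. Measure: percent activation from peak-to-basal fluorescence ratio, scaled between DMSO and carbachol.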
TRPN1 ag: activates the zebrafish TRPN1 channel. activation, % at 3 µM. AID 1424. hit rate 0.18% among 220,000. HEK293 zebrafish TRPN1-YFP, Fluo-8 calcium fluorescence; 100% = response to 87 µM carbachol;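 active means activation above its plate's cutoff, the mean activation of test wells on that plate plus 3 SD, cut at about 19% in these data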;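 further: 0% = DMSO alone and 100% = 87 µM carbachol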
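Control set: carbachol 87 µM as high control, DMSO as low control; system: HEK293 stable line with zebrafish TRPN1-YFP; read-out: % activation versus carbachol response; detection: intracellular calcium fluorescence with Fluo-8; doses: single test compound dose, 3 µM nominal, 0.3% DMSO; schedule: dye 1 h 37 °C plus 30 min RT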
OXTR potentiate: human OXTR potentiation; CHO-OTR cells, Fluo-8 calcium fluorescence, potentiator mode; 0% = oxytocin EC15, 100% = EC100; AID 2445; activation, % at 3 µM; hit rate 0.061% among 320,000;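 active means activation above that plate's cutoff, the mean activation of tested compounds plus 3 SD, cut at about 6.6% in these data, passing the limit was not always enough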;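 further: 100% uses oxytocin at 75 nM as the full agonist control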
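Measured by – Fluo-8 calcium dye fluorescence · Test system – human OTR in CHO cells · Dosing – one concentration, 3.0 µM compound · Controls – EC15 oxytocin alone as 0%, 75 nM oxytocin as 100% · Evaluation – normalized max/min fluorescence ratio, % activation · Timing – 6 min pre-incubation, 100 s read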
An asterisk follows results filed as active; x = no result given. Only some compounds are listed: those with a hit (about 0.59% of all), similar ones and a draw of the others.

SMILES	V1R ag counter	OXTR ag	TRPML3 agonist	TRPN1 ag	OXTR potentiate
CC(=O)OCC[N+](C)(C)C	1.7	-0.4	99.8*	75.2*	0.2
CCOc1cccc(CNCCc2c(C)[nH]c3ccc(OC(F)(F)F)cc23)c1O	29.4*	39.5*	x	x	-9.7
COC(=O)C(O)(c1ccc(NC(=S)NC(=O)c2ccc(Cl)cc2Cl)c(C)c1)C(F)(F)F (configuration not stated)	21.7*	29.3*	3.8	18.8	-13.8
CC(=O)[C@@]1(O)CCC2C3CC=C4C[C@@H](O)CC[C@]4(C)C3CC[C@@]21C (some centres not stated)	2.4	1.3	x	x	-2.1
CCOC(=O)C(O)(c1ccc(NC(=S)NC(=O)c2ccc(Cl)cc2Cl)c(C)c1)C(F)(F)F (configuration not stated)	34.2*	32.0*	11.9*	22.1*	-12.6
COC(=O)C(O)(c1ccc(NC(=S)NC(=O)c2ccc(Cl)cc2Cl)cc1)C(F)(F)F (configuration not stated)	18.0	19.0	3.8	7.4	-10.6
CCN1/C(=C\C=C\C2=[N+](CC)c3ccccc3C2(C)C)C(C)(C)c2ccccc21	459.4*	443.4*	158.5*	316.8*	-24.2
ClC1C(Cl)C(Cl)C(Cl)C(Cl)C1Cl (configuration not stated)	0.1	-0.6	x	x	3.1
C[C@]12CC[C@@H](O)CC1=CCC1C2CC[C@@]2(C)C1C[C@@H](F)[C@@H]2O (some centres not stated)	2.1	3.0	x	x	5.5
N#CC(C#N)=NNc1ccc(-n2ccc(C(F)(F)F)n2)cc1	14.1	24.4*	23.3*	27.4*	-20.7
COC(=O)C1=C(c2ccc(OC)c(OC)c2)C[C@@H]2CC[C@H]1N2C(=O)NCc1ccc(F)cc1	-0.9	-0.2	x	x	-1.5
COc1cc(/C=C/[N+](=O)[O-])ccc1O	3.0	0.6	2.3	0.3	9.4
Cc1cc(Oc2ccc(C(F)(F)F)cc2[N+](=O)[O-])c2c3c(c(=O)oc2c1)CCCC3	2.7	-2.1	1.1	-0.1	-6.4
CC1=NCCc2c1[nH]c1cc(O)ccc21	29.7*	42.9*	x	x	-11.7
CC1CCCN(c2ccc(C(=O)N3CCC4(CC3)OCCO4)cc2[N+](=O)[O-])C1 (configuration not stated)	0.7	0.3	-0.3	-0.8	-5.1
CC1OC(C[N+](C)(C)C)CC1O (configuration not stated)	1.4	1.0	x	x	1.9
COc1ccc(C(=O)c2nc3ccccc3n2C(C)C)cc1	-1.9	-2.6	-1.7	-2.9	-0.9
Cc1cc(C)n(-c2ccc(NN=C(C#N)C#N)cc2)n1	18.5	18.7	17.6*	31.9*	-18.6
O=C1NC(=O)N(c2ccccc2F)C(=O)/C1=C/c1ccc(Sc2nc3ccccc3[nH]2)o1	28.0*	39.0*	46.1*	43.0*	-11.9
CC(C)[C@H]1C(=O)O[C@H](C(C)C)C(=O)N(C)[C@@H](C(C)C)C(=O)O[C@H](C(C)C)C(=O)N(C)[C@@H](C(C)C)C(=O)O[C@H](C(C)C)C(=O)N1C	11.0	18.7	19.7*	36.2*	-8.5
O=C1NC(=O)N(c2cccc(Cl)c2)C(=O)/C1=C\c1ccc(Sc2nc3ccccc3[nH]2)o1	57.3*	59.1*	13.7*	19.9*	-21.2
CCCN(CCC)C1CCc2ccc(O)cc2C1 (configuration not stated)	1.4	1.9	x	x	1.4
C[C@H]1OC[C@@H](C[N+](C)(C)C)O1	0.8	4.3	98.9*	71.4*	-7.6
NC(=O)CS(=O)C(c1ccccc1)c1ccccc1 (configuration not stated)	x	x	1.1	1.0	x
COc1ccc2c3c([nH]c2c1)C(C)=NCC3	1.1	-0.1	0.7	0.1	-5.2
SMILES	V1R ag counter	OXTR ag	TRPML3 agonist	TRPN1 ag	OXTR potentiate
C[N+](C)(C)CCOC(=O)CBr	0.5	0.3	x	x	4.5
CCN(CC)c1ccc(/C=C/[N+](=O)[O-])cc1	72.6*	41.6*	36.2*	46.7*	-17.5
O=C(CCCN1CCC2(CC1)C(=O)NCN2c1ccccc1)c1ccc(F)cc1	28.2*	41.5*	49.7*	53.4*	-12.0
COC(=O)C1=C(c2c(C)noc2C)C[C@@H]2CC[C@H]1N2C(=O)N1CCCCC1	0.1	0.3	x	x	-4.8
COc1ccc(-n2c(O)c(/C=C/C=Nc3ccccc3)c(=O)[nH]c2=O)cc1	43.0*	80.3*	26.7*	42.6*	-14.9
COC(=O)C1=C(c2ccccc2)C[C@@H]2CC[C@H]1N2C(=O)NCc1ccc(C(F)(F)F)cc1	-0.1	-0.9	x	x	-8.0
O=C(c1ccc(F)cc1)C(Cc1ccccc1)N1CCCCC1 (configuration not stated)	-1.7	-2.2	0.2	-1.7	-2.8
CCOC(=O)C(O)(c1ccc(NC(=S)NC(=O)c2ccc(Cl)cc2Cl)cc1)C(F)(F)F (configuration not stated)	33.8*	50.6*	6.8	16.3	-15.0
CCN(CC)c1ccc(/C=C2\C(=O)NC(=S)N(C)C2=O)o1	23.0*	22.1*	2.6	13.7	-4.3
COC(=O)C1C(O)C(C)C(O)C(C)/C=C\C=C(/C)C(=O)Nc2c(C)c(OC(C)=O)c3c(c2O)C(=O)C(C)=C2OCOC(=C23)/C(C)=C/C(C)(O)C(O)C(C)C1O (configuration not stated)	0.0	-1.2	-0.2	-2.3	-13.3
O=C1NC(=O)N(c2ccccc2)C(=O)/C1=C/c1ccc(Sc2ccccc2)o1	1.4	2.2	1.7	1.6	-8.5
CCOC(=O)C1CCCN(c2ccc([N+](=O)[O-])c3nonc23)C1 (configuration not stated)	x	x	112.6*	290.9*	x
CC(C)C12CN3CCN(CC(C3)C1O)C2 (configuration not stated)	1.0	-0.2	0.8	-0.2	-3.2
COC(=O)C1=C(c2ccc(C(C)=O)cc2)C[C@@H]2CC[C@H]1N2C(=O)NCc1ccc(C(F)(F)F)cc1	33.0*	44.6*	x	x	-9.8
CCN(CC)c1ccc(C=C2C(=O)N(C)C(=S)N(C)C2=O)o1	7.7	6.7	4.1	4.5	-2.3
CN[C@@H]1C[C@@H](c2ccc(Cl)c(Cl)c2)c2ccccc21	15.6	27.8*	5.4	4.7	-4.1
CCOC(=O)c1c(-n2c(C)cc(C=C3C(=O)NC(=S)NC3=O)c2C)sc2c1CCCC2	-0.1	-1.4	0.5	0.5	7.3
C[CH2][Hg][S]c1ccccc1C(=O)O	6.6	4.3	x	x	12.1*
CCCCCn1c(=O)c(C(=O)Nc2ncccc2C)c(O)c2ccccc21	39.0*	53.7*	x	x	-25.7
